# From ChEMBL document CHEMBL4020840, “Synthesis and Biological Evaluation of Selenium-Containing 4-Anilinoquinazoline Derivatives as Novel Antimitotic Agents” (J Med Chem, 2018)
# How the values were obtained:
# A549 [1] = experiment: Induction of apoptosis in human A549 cells assessed as late apoptotic cells at 2 nM after 24 hrs by Annexin V-FITC/propidium iodide staining based flow cytometry (reference value: 0.08%); assay type: functional
# MDA-MB-231 = experiment: Growth inhibition of human MDA-MB-231 cells after 48 hrs by MTT assay; assay type: functional, cell-based; conditions: MDA-MB-231, 48 h
# Outline: (§1)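 MTT assay: log-phase cells plated at 5 × 10³/well for 24 h, then exposed to a range of test concentrations for 48 h. MTT (5 mg/mL) added for 4 h, formazan dissolved in DMSO, absorbance read at 570 nm. IC50 is the concentration giving 50% growth inhibition, from dose-response curves; at least three independent experiments, mean ± SE.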
# HepG2 = experiment: Growth inhibition of human HepG2 cells after 48 hrs by MTT assay; assay type: functional, cell-based; conditions: HepG2, 48 h; outline: as §1
# [2] = Resistance factor, ratio of IC50 for human A549/CDDP cells to IC50 for human A549 cells; assay type: functional
# Outline: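 MTT assay: log-phase cells were seeded at 5 × 10³/well for 24 h, then exposed to a concentration series for 48 h. MTT (5 mg/mL) was added for 4 h, formazan was dissolved in DMSO, and A570 was read. IC50 values came from dose–response curves of at least three independent experiments. Resistance factor = IC50 in the resistant line / IC50 in the parental sensitive line.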
# A549 [3] = experiment: Cell cycle arrest in human A549 cells assessed as accumulation at G2/M phase at 4 nM up to 24 hrs by propidium iodide staining based flow cytometry (reference value: 10.13%); assay type: functional
# Outline: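 A549 seeded in six-well plates at 3 × 10⁵ cells/well and treated for 12 or 24 h; vehicle 0.01% DMSO. Cells fixed overnight in ice-cold 70% ethanol, treated with RNase A at 37 °C for 30 min, then stained with PI at 4 °C for 30 min. About 10 000 events acquired by flow cytometry at 488 nm; three experiments.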
# A549 [4] = experiment: Induction of apoptosis in human A549 cells assessed as early apoptotic cells at 2 nM after 24 hrs by Annexin V-FITC/propidium iodide staining based flow cytometry (reference value: 0.98%); assay type: functional
# [5] = Inhibition of porcine brain tubulin polymerization measured every 60 secs for 90 mins by DAPI staining based fluorescence assay; design: species or system Sus scrofa
# Outline: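 Purified tubulin was tested in a kit assay. Final buffer: 80 mM PIPES sesquisodium (pH 6.9), 2.0 mM MgCl₂, 0.5 mM EGTA, 1 mM GTP, 10.2% glycerol. Compound (0.1–10 μM) was prewarmed at 37 °C for 1 min before tubulin was added. DAPI reporter fluorescence (ex 340 / em 410 nm) was read every 60 s for 90 min. Area under the curve gave percent inhibition versus control and the IC50.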
# A549 [6] = experiment: Induction of apoptosis in human A549 cells assessed as necrotic cells at 4 nM after 24 hrs by Annexin V-FITC/propidium iodide staining based flow cytometry (reference value: 0.10%); assay type: functional
# A549 [7] = experiment: Induction of apoptosis in human A549 cells assessed as live cells at 4 nM after 24 hrs by Annexin V-FITC/propidium iodide staining based flow cytometry (reference value: 98.84%); assay type: functional
# MGC-803 = experiment: Antiproliferative activity against human MGC803 cells after 48 hrs by MTT assay; assay type: functional, cell-based; conditions: MGC-803, 48 h; outline: as §1
# [8] = Selectivity index, ratio of IC50 for human BJ cells to IC50 for human A549 cells; assay type: functional
# Outline: (§2)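 MTT assay in normal cells and A549: seeding at 5 × 10³ cells/well for 24 h, 48 h compound exposure, then 5 mg/mL MTT for 4 h, DMSO solubilisation and absorbance at 570 nm. IC50 values came from dose–response curves of at least three independent experiments. Selectivity ratio = IC50 in normal cells / IC50 in A549.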
# L02 = experiment: Antiproliferative activity against human LO2 cells after 48 hrs by MTT assay; assay type: cell-based; conditions: L02, 48 h; outline: as §1
# A549 [9] = experiment: Induction of apoptosis in human A549 cells assessed as late apoptotic cells at 4 nM after 48 hrs by Annexin V-FITC/propidium iodide staining based flow cytometry (reference value: 0.03%); assay type: functional
# A549 [10] = experiment: Induction of apoptosis in human A549 cells assessed as early apoptotic cells at 2 nM after 48 hrs by Annexin V-FITC/propidium iodide staining based flow cytometry (reference value: 1.48%); assay type: functional
# A549 [11] = experiment: Induction of apoptosis in human A549 cells assessed as late apoptotic cells at 2 nM after 48 hrs by Annexin V-FITC/propidium iodide staining based flow cytometry (reference value: 0.03%); assay type: functional
# A549 [12] = experiment: Induction of apoptosis in human A549 cells assessed as live cells at 4 nM after 48 hrs by Annexin V-FITC/propidium iodide staining based flow cytometry (reference value: 98.49%); assay type: functional
# A549 [13] = experiment: Induction of apoptosis in human A549 cells assessed as necrotic cells at 2 nM after 48 hrs by Annexin V-FITC/propidium iodide staining based flow cytometry relative to control; assay type: functional
# RKO = experiment: Growth inhibition of human RKO cells after 48 hrs by MTT assay; assay type: functional, cell-based; outline: as §1
# [14] = Selectivity index, ratio of IC50 for human LO2 cells to IC50 for human A549 cells; assay type: functional; outline: as §2
# HCT-116 = experiment: Growth inhibition of human HCT116 cells after 48 hrs by MTT assay; assay type: functional, cell-based; conditions: HCT-116, 48 h; outline: as §1
# A549 [15] = experiment: Induction of apoptosis in human A549 cells assessed as live cells at 2 nM after 48 hrs by Annexin V-FITC/propidium iodide staining based flow cytometry (reference value: 98.49%); assay type: functional
# MCF7 = experiment: Antiproliferative activity against human MCF7 cells after 48 hrs by MTT assay; assay type: functional, cell-based; conditions: MCF7, 48 h; outline: as §1
# HeLa = experiment: Antiproliferative activity against human HeLa cells after 48 hrs by MTT assay; assay type: functional, cell-based; outline: as §1
# A549 [16] = experiment: Induction of apoptosis in human A549 cells assessed as early apoptotic cells at 4 nM after 48 hrs by Annexin V-FITC/propidium iodide staining based flow cytometry (reference value: 1.48%); assay type: functional
# A549 [17] = experiment: Induction of apoptosis in human A549 cells assessed as necrotic cells at 2 nM after 24 hrs by Annexin V-FITC/propidium iodide staining based flow cytometry (reference value: 0.10%); assay type: functional
# A549 [18] = experiment: Induction of apoptosis in human A549 cells assessed as late apoptotic cells at 4 nM after 24 hrs by Annexin V-FITC/propidium iodide staining based flow cytometry (reference value: 0.08%); assay type: functional
# [19] = Growth inhibition of human HepG2/DOX cells after 48 hrs by MTT assay; assay type: functional, cell-based; outline: as §1
# A549/CDDP = experiment: Growth inhibition of human A549/CDDP cells after 48 hrs by MTT assay; assay type: functional, cell-based; outline: as §1
# [20] = Antiproliferative activity against HLF after 48 hrs by MTT assay; assay type: cell-based; conditions: Homo sapiens; outline: as §1
# A549 [21] = experiment: Induction of apoptosis in human A549 cells assessed as early apoptotic cells at 4 nM after 24 hrs by Annexin V-FITC/propidium iodide staining based flow cytometry (reference value: 0.98%); assay type: functional
# [22] = Selectivity index, ratio of IC50 for HLF to IC50 for human A549 cells; outline: as §2
# A549 [23] = experiment: Induction of apoptosis in human A549 cells assessed as necrotic cells at 4 nM after 48 hrs by Annexin V-FITC/propidium iodide staining based flow cytometry relative to control; assay type: functional
# A549 [24] = experiment: Growth inhibition of human A549 cells after 48 hrs by MTT assay; assay type: functional, cell-based; conditions: A549, 48 h
# BJ = experiment: Antiproliferative activity against human BJ cells after 48 hrs by MTT assay; assay type: cell-based; outline: as §1
# LoVo = experiment: Growth inhibition of human LoVo cells after 48 hrs by MTT assay; assay type: functional, cell-based; outline: as §1
# A549 [25] = experiment: Induction of apoptosis in human A549 cells assessed as live cells at 2 nM after 24 hrs by Annexin V-FITC/propidium iodide staining based flow cytometry (reference value: 98.84%); assay type: functional
smiles,measurement,setting,value
Cc1nc(N(C)c2ccc([Se]C#N)cc2)c2ccccc2n1,Activity,A549 [1],2.38%
same,IC50,MDA-MB-231,0.02 µM
same,IC50,HepG2,0.009 µM
same,Ratio IC50,[2],3.56
same,Activity,A549 [3],69.69%
same,Activity,A549 [4],13.55%
same,IC50,[5],3.12 µM
same,Activity,A549 [6],1.77%
same,Activity,A549 [7],64.96%
same,IC50,MGC-803,0.012 µM
same,Ratio IC50,[8],3.7
same,IC50,L02,0.037 µM
same,Activity,A549 [9],29.41%
same,Activity,A549 [10],17.56%
same,Activity,A549 [11],5.78%
same,Activity,A549 [12],40.54%
same,Activity,A549 [13],1.94%
same,IC50,RKO,0.009 µM
same,Ratio IC50,[14],4.1
same,IC50,HCT-116,0.015 µM
same,Activity,A549 [15],74.73%
same,IC50,MCF7,0.019 µM
same,IC50,HeLa,0.009 µM
same,Activity,A549 [16],21.45%
same,Activity,A549 [17],1.11%
same,Activity,A549 [18],5.58%
same,IC50,[19],0.029 µM
same,IC50,A549/CDDP,0.032 µM
same,IC50,[20],0.041 µM
same,Activity,A549 [21],27.46%
same,Ratio IC50,[22],4.6
same,Activity,A549 [23],7.59%
same,IC50,A549 [24],0.011 µM
same,IC50,BJ,0.033 µM
same,IC50,LoVo,0.032 µM
same,Activity,A549 [25],82.96%
